Legend:
Canis familiaris [1] = experiment: Diuretic activity in mongrel dog assessed as sodium level in excreted urine at 2 mg/kg, po measured for 6 hrs (reference value: 2 mequivalents); format: functional, Canis lupus familiaris
Canis familiaris [2] = experiment: Diuretic activity in mongrel dog assessed as potassium level in excreted urine at 2 mg/kg, po measured for 6 hrs (reference value: 1 mequivalents); format: functional, Canis lupus familiaris
Canis familiaris [3] = experiment: Diuretic activity in mongrel dog assessed as chloride level in excreted urine at 2 mg/kg, po measured for 6 hrs (reference value: 2 mequivalents); format: functional, Canis lupus familiaris
Canis familiaris [4] = experiment: Diuretic activity in mongrel dog assessed as volume of excreted urine at 2 mg/kg, po measured for 6 hrs (RVb = 180 ml)
Canis familiaris [5] = experiment: Diuretic activity in mongrel dog assessed as sodium level in excreted urine at 0.1 mg/kg, iv measured […] after dosage (reference value: 36 uequiv/min); format: functional, Canis lupus familiaris
Outline: (§1)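 Compounds were given iv to dogs as Na salts in H2O. […] The baseline is the mean of two 15-min periods before dosing. The response is the mean of two consecutive 15-min periods of maximal Na+ excretion, usually 15–45 min post-dose. Na+, K+ and Cl- are in μequiv/min and urine volume in ml/min, reported as control/drug.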

Canis familiaris [6] = experiment: Diuretic activity in mongrel dog assessed as potassium level in excreted urine at 1 mg/kg, iv measured between 15 to 45 mins after dosage (reference value: 6 to 47 uequiv/min); format: functional, Canis lupus familiaris; outline: as §1
Canis familiaris [7] = experiment: Diuretic activity in mongrel dog assessed as potassium level in excreted urine at 0.1 mg/kg, iv measured between 15 to 45 mins after dosage (reference value: 14 uequiv/min); format: functional, Canis lupus familiaris; outline: as §1
Canis familiaris [8] = experiment: Diuretic activity in mongrel dog assessed as chloride level in excreted urine at 0.1 mg/kg, iv measured between 15 to 45 mins after dosage (reference value: 14 uequiv/min); format: functional, Canis lupus familiaris; outline: as §1
Canis familiaris [9] = experiment: Diuretic activity in mongrel dog assessed as volume of excreted urine at 1 mg/kg, iv measured between 15 to 45 mins after dosage (reference value: 1 to 4 ml/min); format: functional, Canis lupus familiaris; outline: as §1
Canis familiaris [10] = experiment: Diuretic activity in mongrel dog assessed as volume of excreted urine at 0.1 mg/kg, iv measured between 15 to 45 mins after dosage (reference value: 1 ml/min); format: functional, Canis lupus familiaris; outline: as §1
Canis familiaris [11] = experiment: Diuretic activity in mongrel dog assessed as sodium level in excreted urine at 1 mg/kg, po measured for 6 hrs (reference value: 2 mequivalents); format: functional, Canis lupus familiaris
Canis familiaris [12] = experiment: Diuretic activity in mongrel dog assessed as potassium level in excreted urine at 1 mg/kg, po measured for 6 hrs (reference value: 1 mequivalents); format: functional, Canis lupus familiaris
Canis familiaris [13] = experiment: Diuretic activity in mongrel dog assessed as potassium level in excreted urine at 0.4 mg/kg, po measured for 6 hrs (reference value: 1 mequivalents); format: functional, Canis lupus familiaris
Canis familiaris [14] = experiment: Diuretic activity in mongrel dog assessed as volume of excreted urine at 1 mg/kg, po measured for 6 hrs (RVb = 180 ml)
Canis familiaris [15] = experiment: Diuretic activity in mongrel dog assessed as volume of excreted urine at 0.4 mg/kg, po measured for 6 hrs (RVb = 180 ml)
Canis familiaris [16] = experiment: Diuretic activity in mongrel dog assessed as sodium level in excreted urine at 10 mg/kg, iv measured […] after dosage (reference value: 5 to 66 uequiv/min); format: functional, Canis lupus familiaris; outline: as §1
Canis familiaris [17] = experiment: Diuretic activity in mongrel dog assessed as sodium level in excreted urine at 1 mg/kg, iv measured […] after dosage (reference value: 3 to 95 uequiv/min); format: functional, Canis lupus familiaris
Outline: (§2)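 Compounds were given iv to dogs as Na salts in H2O. The baseline is the mean of two 15-min periods before dosing. The response is the mean of two consecutive 15-min periods of maximal Na+ excretion, usually 15–45 min post-dose. Na+, K+ and Cl- are in μequiv/min and urine volume in ml/min, reported as control/drug.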

Canis familiaris [18] = experiment: Diuretic activity in mongrel dog assessed as potassium level in excreted urine at 10 mg/kg, iv measured between 15 to 45 mins after dosage (reference value: 7 to 63 uequiv/min); format: functional, Canis lupus familiaris; outline: as §1
Canis familiaris [19] = experiment: Diuretic activity in mongrel dog assessed as chloride level in excreted urine at 1 mg/kg, iv measured between 15 to 45 mins after dosage (reference value: 1 to 70 uequiv/min); format: functional, Canis lupus familiaris; outline: as §2
Canis familiaris [20] = experiment: Diuretic activity in mongrel dog assessed as chloride level in excreted urine at 10 mg/kg, iv measured between 15 to 45 mins after dosage (reference value: 3 to 64 uequiv/min); format: functional, Canis lupus familiaris; outline: as §2
Canis familiaris [21] = experiment: Diuretic activity in mongrel dog assessed as volume of excreted urine at 10 mg/kg, iv measured between 15 to 45 mins after dosage (reference value: 1 to 4 ml/min); format: functional, Canis lupus familiaris; outline: as §1
Canis familiaris [22] = experiment: Diuretic activity in mongrel dog assessed as sodium level in excreted urine at 3 mg/kg, po measured for 6 hrs (reference value: 2 mequivalents); format: functional, Canis lupus familiaris
Canis familiaris [23] = experiment: Diuretic activity in mongrel dog assessed as potassium level in excreted urine at 3 mg/kg, po measured for 6 hrs (reference value: 1 mequivalents); format: functional, Canis lupus familiaris
Canis familiaris [24] = experiment: Diuretic activity in mongrel dog assessed as chloride level in excreted urine at 1 mg/kg, po measured for 6 hrs (reference value: 2 mequivalents); format: functional, Canis lupus familiaris
Canis familiaris [25] = experiment: Diuretic activity in mongrel dog assessed as chloride level in excreted urine at 3 mg/kg, po measured for 6 hrs (reference value: 2 mequivalents); format: functional, Canis lupus familiaris

SMILES: C/C(=C\c1ccc(OCC(N)=O)c(Cl)c1Cl)[N+](=O)[O-]
- Activity (Canis familiaris [1]): 25 milliequivalent
- Activity (Canis familiaris [2]): 8 milliequivalent
- Activity (Canis familiaris [3]): 39 milliequivalent
- Activity (Canis familiaris [4]): 485 mL

SMILES: CC(=O)C(=Cc1ccc(OCC(=O)O)c(Cl)c1Cl)C(C)=O
- Activity (Canis familiaris [5]): 984 uEq/min
- Activity (Canis familiaris [6]): 104 uEq/min
- Activity (Canis familiaris [7]): 187 uEq/min
- Activity (Canis familiaris [8]): 1100 uEq/min
- Activity (Canis familiaris [9]): 11 mL/min
- Activity (Canis familiaris [10]): 9 mL/min
- Activity (Canis familiaris [11]): 30 milliequivalent
- Activity (Canis familiaris [12]): 7 milliequivalent
- Activity (Canis familiaris [13]): 6 milliequivalent
- Activity (Canis familiaris [14]): 492 mL
- Activity (Canis familiaris [15]): 762 mL

SMILES: C=C(CC)C(=O)c1ccc(OCC(=O)O)c(Cl)c1Cl [ETHACRYNIC ACID]
- Activity (Canis familiaris [16]): 2989 uEq/min
- Activity (Canis familiaris [17]): 188 uEq/min
- Activity (Canis familiaris [6]): 52 uEq/min
- Activity (Canis familiaris [18]): 194 uEq/min
- Activity (Canis familiaris [19]): 244 uEq/min
- Activity (Canis familiaris [20]): 3324 uEq/min
- Activity (Canis familiaris [9]): 6 mL/min
- Activity (Canis familiaris [21]): 22 mL/min
- Activity (Canis familiaris [11]): 21 milliequivalent
- Activity (Canis familiaris [22]): 37 milliequivalent
- Activity (Canis familiaris [12]): 5 milliequivalent
- Activity (Canis familiaris [23]): 7 milliequivalent
- Activity (Canis familiaris [24]): 26 milliequivalent
- Activity (Canis familiaris [25]): 42 milliequivalent

From ChEMBL document CHEMBL3272208, “(Vinylaryloxy)acetic acids. A new class of diuretic agents. 3. ((2-Nitro-1-alkenyl)aryloxy)acetic acids” (1976)
